{"source": "ChEMBL document CHEMBL1126303", "about": "“Syntheses and affinities of novel organometallic-labeled estradiol derivatives: a structure-affinity relationship” (J Med Chem, 1992)", "note": "Where “and” joins values, the source holds several entries; their conditions need not be identical. Identical values can stand only once."}
{"target": "Estrogen receptor (Ovis aries) (UniProt P49885+Q9TU15)", "sequence (Q9TU15 whole entry, looked up, chain 1 of 2)": "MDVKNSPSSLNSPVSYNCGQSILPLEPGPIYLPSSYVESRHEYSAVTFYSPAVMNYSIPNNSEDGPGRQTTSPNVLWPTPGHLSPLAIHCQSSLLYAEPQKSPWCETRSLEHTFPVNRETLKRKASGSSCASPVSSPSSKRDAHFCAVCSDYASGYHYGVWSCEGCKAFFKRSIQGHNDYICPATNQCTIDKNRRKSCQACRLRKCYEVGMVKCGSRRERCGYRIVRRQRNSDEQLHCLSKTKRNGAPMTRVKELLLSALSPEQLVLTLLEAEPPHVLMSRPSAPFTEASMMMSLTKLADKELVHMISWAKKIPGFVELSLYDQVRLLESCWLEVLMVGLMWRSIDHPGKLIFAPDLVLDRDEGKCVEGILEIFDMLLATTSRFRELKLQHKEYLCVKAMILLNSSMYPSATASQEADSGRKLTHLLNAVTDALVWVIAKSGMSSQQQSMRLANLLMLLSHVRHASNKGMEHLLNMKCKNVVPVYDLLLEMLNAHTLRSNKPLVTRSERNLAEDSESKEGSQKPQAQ", "sequence (P49885 whole entry, looked up, chain 2 of 2)": "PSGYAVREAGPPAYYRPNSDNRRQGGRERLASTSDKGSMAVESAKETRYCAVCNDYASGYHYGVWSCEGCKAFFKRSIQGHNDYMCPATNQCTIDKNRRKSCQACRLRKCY", "assay": "Relative binding affinity against the estrogen receptor using lamb uterine cytosol as a source of receptor and [3H]-estradiol as a tracer", "assay_type": "protein assay", "settings": "Uterus", "procedure,_shortened": "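Competitive radiometric binding on lamb uterine cytosol (105000g supernatant in 0.05 M Tris-HCl, 0.25 M sucrose, 0.1% β-mercaptoethanol, pH 7.4), 5 mg protein/mL. Incubated 3 h at 0 °C with 2 × 10⁻⁹ M [³H]estradiol plus competitor at nine concentrations, 1×10⁻¹⁰ to 1×10⁻⁶ M. Bound/free separated by protamine sulfate precipitation and filtration, then scintillation counting. Logit-transformed; RBA = IC50 estradiol/competitor ×100; mean of two determinations.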"}
{"molecule": "(alpha,beta)-[Cp Ru(17beta-estradiol)][PF6-]", "RBA": "0.1%"}
{"molecule": "17alpha-ferrocenyl-17beta-estradiol", "RBA": "15%"}
{"molecule": "(17-alpha-phenyl-17beta-estradiol)tricarbonylchromium", "RBA": "11%"}
{"molecule": "[Cp Ru(eta5-17beta-estradienonyl)]", "RBA": "0.1%"}
{"molecule": "C[C@]12CC[C@@H]3c4ccc(O)cc4CC[C@H]3[C@@H]1CC[C@@]2(O)C#Cc1ccccc1", "RBA": "27%"}
{"molecule": "alpha [Cp Ru[eta5-17beta-estradienonyl] [BF4]", "RBA": "0.44% and 0.46%"}
{"molecule": "(17alpha)-[Cp Ruphenyl]-17beta-estradiol)][CF3SO3]", "RBA": "0%"}
{"molecule": "(alpha,beta)-[Cp*Ru(17beta-estradiol)][CF3SO3]", "RBA": "2.9%"}
{"molecule": "C[C@]12CC[C@@H]3c4ccc(O)cc4CC[C@H]3[C@@H]1CC[C@@]2(O)c1ccccc1", "RBA": "25%"}
{"molecule": "(17-alpha(phenylethynyl)-17beta-estradiol)tricarbonylchromium", "RBA": "24%"}
